System: HEK-293T
Experiment: Multiplex assay against HEK293T
Type: toxicity, cell-based
Conditions: human
Method in brief: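 Phenotypes for tubulin, mitochondrial mass and membrane permeability are expressed as per cents of healthy-nucleus cells. Cells were stained live at seeding with Hoechst33342, BioTracker Green Microtubule Cytoskeleton Dye, MitoTracker Red and Annexin V Alexa Fluor 680, then imaged after compound addition on a CQ1 microscope at 37°C and 5% CO2. Machine-learning gating in CellPathfinder separated Hoechst high-intensity objects from normal cells, divided normal cells by nuclear state (healthy, pyknosed, fragmented) and divided pyknosed cells into mitotic or apoptotic.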

[1] = 12 h, 1 µM, compound concentration 1 uM, replicate 1
[2] = 12 h, 1 µM, compound concentration 1 uM, replicate 2
[3] = 12 h, 10 µM, compound concentration 10 uM, replicate 1
[4] = 12 h, 10 µM, compound concentration 10 uM, replicate 2
[5] = 24 h, 1 µM, compound concentration 1 uM, replicate 1
[6] = 24 h, 1 µM, compound concentration 1 uM, replicate 2
[7] = 24 h, 10 µM, compound concentration 10 uM, replicate 1
[8] = 24 h, 10 µM, compound concentration 10 uM, replicate 2
[9] = 48 h, 1 µM, compound concentration 1 uM, replicate 1
[10] = 48 h, 1 µM, compound concentration 1 uM, replicate 2
[11] = 48 h, 10 µM, compound concentration 10 uM, replicate 1
[12] = 48 h, 10 µM, compound concentration 10 uM, replicate 2

## CN[C@@H](C)C(=O)N[C@H](C(=O)N1CCC[C@H]1C(=O)Nc1snnc1-c1ccccc1)C1CCCCC1 [GDC-0152]
[1]
  Population Apoptotic (%): 31%
  Population Fragmented Nuclei (%): 5%
  Population Healthy Nuclei (%): 78%
  Population Hoechst High Intensity Objects (%): 5%
  Population Membrane Permeable-Phenotype (%): 0%
  Population Mitochondria Different-Phenotype (%): 41%
  Population Mitotic Cells (%): 68%
  Population Normal (%): 94%
  Population Pyknosed Nuclei (%): 15%
  Population Tubulin-Different-Phenotype (%): 35%
  Total Cell Count: 444
[2]
  Population Apoptotic (%): 60%
  Population Healthy Nuclei (%): 79%
  Population Hoechst High Intensity Objects (%): 7%
  Population Mitochondria Different-Phenotype (%): 62%
  Population Mitotic Cells (%): 39%
  Population Normal (%): 92%
  Population Pyknosed Nuclei (%): 14%
  Population Tubulin-Different-Phenotype (%): 26%
  Total Cell Count: 314
[3]
  Population Apoptotic (%): 50%
  Population Fragmented Nuclei (%): 6%
  Population Healthy Nuclei (%): 73%
  Population Hoechst High Intensity Objects (%): 13%
  Population Membrane Permeable-Phenotype (%): 0%
  Population Mitochondria Different-Phenotype (%): 78%
  Population Mitotic Cells (%): 49%
  Population Normal (%): 86%
  Population Pyknosed Nuclei (%): 20%
  Population Tubulin-Different-Phenotype (%): 78%
  Total Cell Count: 362
[4]
  Population Apoptotic (%): 72%
  Population Fragmented Nuclei (%): 7%
  Population Hoechst High Intensity Objects (%): 20%
  Population Mitochondria Different-Phenotype (%): 89%
  Population Mitotic Cells (%): 28%
  Population Normal (%): 80%
  Population Pyknosed Nuclei (%): 18%
  Population Tubulin-Different-Phenotype (%): 72%
  Total Cell Count: 330
[5]
  Population Apoptotic (%): 30%
  Population Fragmented Nuclei (%): 8%
  Population Healthy Nuclei (%): 80%
  Population Hoechst High Intensity Objects (%): 4%
  Population Membrane Permeable-Phenotype (%): 1%
  Population Mitochondria Different-Phenotype (%): 28%
  Population Mitotic Cells (%): 69%
  Population Normal (%): 95%
  Population Pyknosed Nuclei (%): 10%
  Population Tubulin-Different-Phenotype (%): 23%
  Total Cell Count: 601
[6]
  Population Apoptotic (%): 38%
  Population Fragmented Nuclei (%): 5%
  Population Healthy Nuclei (%): 82%
  Population Hoechst High Intensity Objects (%): 6%
  Population Membrane Permeable-Phenotype (%): 0%
  Population Mitochondria Different-Phenotype (%): 53%
  Population Mitotic Cells (%): 61%
  Population Normal (%): 93%
  Population Pyknosed Nuclei (%): 12%
  Population Tubulin-Different-Phenotype (%): 22%
  Total Cell Count: 387
[7]
  Population Apoptotic (%): 45%
  Population Fragmented Nuclei (%): 10%
  Population Healthy Nuclei (%): 71%
  Population Hoechst High Intensity Objects (%): 7%
  Population Membrane Permeable-Phenotype (%): 0%
  Population Mitochondria Different-Phenotype (%): 74%
  Population Mitotic Cells (%): 54%
  Population Normal (%): 92%
  Population Pyknosed Nuclei (%): 17%
  Population Tubulin-Different-Phenotype (%): 69%
  Total Cell Count: 454
[8]
  Population Apoptotic (%): 60%
  Population Fragmented Nuclei (%): 12%
  Population Healthy Nuclei (%): 68%
  Population Hoechst High Intensity Objects (%): 21%
  Population Mitochondria Different-Phenotype (%): 80%
  Population Mitotic Cells (%): 40%
  Population Normal (%): 78%
  Population Pyknosed Nuclei (%): 19%
  Population Tubulin-Different-Phenotype (%): 58%
  Total Cell Count: 400
[9]
  Population Apoptotic (%): 31%
  Population Fragmented Nuclei (%): 12%
  Population Healthy Nuclei (%): 78%
  Population Hoechst High Intensity Objects (%): 4%
  Population Membrane Permeable-Phenotype (%): 1%
  Population Mitochondria Different-Phenotype (%): 22%
  Population Mitotic Cells (%): 68%
  Population Normal (%): 95%
  Population Pyknosed Nuclei (%): 9%
  Population Tubulin-Different-Phenotype (%): 16%
  Total Cell Count: 928
[10]
  Population Apoptotic (%): 40%
  Population Fragmented Nuclei (%): 10%
  Population Healthy Nuclei (%): 82%
  Population Hoechst High Intensity Objects (%): 3%
  Population Mitochondria Different-Phenotype (%): 29%
  Population Mitotic Cells (%): 60%
  Population Normal (%): 96%
  Population Pyknosed Nuclei (%): 6%
  Total Cell Count: 603
[11]
  Population Apoptotic (%): 47%
  Population Fragmented Nuclei (%): 12%
  Population Healthy Nuclei (%): 73%
  Population Hoechst High Intensity Objects (%): 16%
  Population Membrane Permeable-Phenotype (%): 0%
  Population Mitochondria Different-Phenotype (%): 74%
  Population Mitotic Cells (%): 52%
  Population Normal (%): 83%
  Population Pyknosed Nuclei (%): 13%
  Population Tubulin-Different-Phenotype (%): 55%
  Total Cell Count: 538
[12]
  Population Apoptotic (%): 60%
  Population Healthy Nuclei (%): 70%
  Population Hoechst High Intensity Objects (%): 21%
  Population Mitochondria Different-Phenotype (%): 76%
  Population Mitotic Cells (%): 39%
  Population Normal (%): 78%
  Population Pyknosed Nuclei (%): 17%
  Population Tubulin-Different-Phenotype (%): 52%
  Total Cell Count: 417

From ChEMBL document CHEMBL5058577, “EUbOPEN Chemogenomics Library 2 (Multiplex)” (2022)
